Source: ChEMBL document CHEMBL3785062, “Preparation and Evaluation of Radiolabeled Antibody Recruiting Small Molecules That Target Prostate-Specific Membrane Antigen for Combined Radiotherapy and Immunotherapy” (J Med Chem, 2016)

Columns and labels:
[1] = Drug uptake in gall bladder of human LNCAP cells xenografted NCR nu/nu mouse at 0.19 to 0.36 MBq, iv at 6 hrs; format: ADME, organism-based
In short: (§1)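 NCr nu/nu male mice carrying subcutaneous right-flank LNCaP xenografts (2 × 10^6 cells in Matrigel:DPBS), used 4–7 weeks after inoculation. Tail-vein injection of 0.19–0.36 MBq 125I tracer in 0.9% saline. Killed at 1 and 6 h; tissues collected and counted, expressed as %ID/g ± SEM. Group sizes n = 2–3.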

[2] = Ratio of drug level in tumor to blood in human LNCAP cells xenografted NCR nu/nu mouse at 0.19 to 0.36 MBq, iv at 1 hr; format: ADME, organism-based; in short: as §1
[3] = test system: Tumour; assay: Drug uptake in tumor of human LNCAP cells xenografted NCR nu/nu mouse at 0.19 to 0.36 MBq, iv at 1 hr; format: ADME, organism-based, Neoplasm; conditions: in vivo; in short: as §1
[4] = Stability of compound in saline up to 48 hrs; format: physicochemical; conditions: buffer
[5] = Ratio of drug level in tumor to blood in human LNCAP cells xenografted NCR nu/nu mouse at 0.19 to 0.36 MBq, iv at 6 hrs; format: ADME, organism-based; in short: as §1
[6] = Chemical stability in solid state at -10 degC; format: physicochemical
[7] = test system: LNCaP; assay: Drug internalization in PSMA expressing human LNCAP cells at 10 nM incubated for 2 hrs at 37 degC measured for 10 mins by gamma counting analysis; format: ADME, cell-based; conditions: 0.01 µM
[8] = Drug uptake in gall bladder of human LNCAP cells xenografted NCR nu/nu mouse at 0.19 to 0.36 MBq, iv at 1 hr; format: ADME, organism-based; conditions: in vivo; in short: as §1
[9] = Drug uptake in thyroid gland of human LNCAP cells xenografted NCR nu/nu mouse at 0.19 to 0.36 MBq, iv at 1 to 6 hrs; format: ADME, organism-based; conditions: in vivo; in short: as §1
[10] = test system: LNCaP; assay: Drug internalization in PSMA expressing human LNCAP cells at 10 nM incubated for 2 hrs at 4 degC measured for 10 mins by gamma counting analysis; format: ADME, cell-based; conditions: 0.01 µM
[11] = test system: Tumour; assay: Drug uptake in tumor of human LNCAP cells xenografted NCR nu/nu mouse at 0.19 to 0.36 MBq, iv at 6 hrs; format: ADME, organism-based, Neoplasm; conditions: in vivo; in short: as §1
[12] = test system: LNCaP; assay: Drug internalization in PSMA expressing human LNCAP cells at 5 nM incubated for 2 hrs at 37 degC measured for 10 mins by gamma counting analysis; format: ADME, cell-based; conditions: 0.005 µM
[13] = test system: LNCaP; assay: Drug internalization in PSMA expressing human LNCAP cells at 5 nM incubated for 2 hrs at 4 degC measured for 10 mins by gamma counting analysis; format: ADME, cell-based; conditions: 0.005 µM
[14] = Drug uptake in small intestine of human LNCAP cells xenografted NCR nu/nu mouse at 0.19 to 0.36 MBq, iv at 1 hr; format: ADME, organism-based; conditions: in vivo; in short: as §1
[15] = test system: Kidney; assay: Drug uptake in kidney of human LNCAP cells xenografted NCR nu/nu mouse at 0.19 to 0.36 MBq, iv at 6 hrs; format: ADME, organism-based; conditions: in vivo; in short: as §1
[16] = test system: Kidney; assay: Drug uptake in kidney of human LNCAP cells xenografted NCR nu/nu mouse at 0.19 to 0.36 MBq, iv at 1 hr; format: ADME, organism-based; conditions: in vivo; in short: as §1
[17] = test system: Blood; assay: Drug uptake in blood of human LNCAP cells xenografted NCR nu/nu mouse at 0.19 to 0.36 MBq, iv at 1 hr; format: ADME, organism-based; conditions: in vivo; in short: as §1
[18] = Drug uptake in small intestine of human LNCAP cells xenografted NCR nu/nu mouse at 0.19 to 0.36 MBq, iv at 6 hrs; format: ADME, organism-based; conditions: in vivo; in short: as §1

SMILES | Drug uptake ([1]; in vivo, 6 h) | Kp at 1 h [2] | Drug uptake [3] | Stability [4] | Kp at 6 h [5] | Stability [6] | Drug uptake [7] | Drug uptake [8] | Drug uptake [9] | Drug uptake [10] | Drug uptake [11] | Drug uptake [12] | Drug uptake [13] | tissue uptake at 6 h ([1]; NCR nu/nu, gall bladder, read-out: Drug uptake) | Drug uptake [14] | Drug uptake [15] | Drug uptake [16] | Drug uptake [17] | Drug uptake [18]
O=C(O)CC[C@H](NC(=O)N[C@@H](CCCCNC(=O)Cn1nnc(COCCOCCOCCOCCOCCOCCOCCOCCNc2ccc([N+](=O)[O-])cc2[N+](=O)[O-])c1[125I])C(=O)O)C(=O)O | Not Active | 10 | 3.01 % ID/g | Stable | 3.4 | 3 weeks | Active | Active | Active | Not Active | 3.24 % ID/g |  |  |  |  |  |  |  | 
O=C(O)CC[C@H](NC(=O)N[C@@H](CCCCNC(=O)Cn1cc([125I])nn1)C(=O)O)C(=O)O |  |  |  |  |  |  |  |  |  |  |  | Active | Not Active |  |  |  |  |  | 
O=C(O)CC[C@H](NC(=O)N[C@@H](CCCCNC(=O)Cn1nnc([125I])c1CNc1ccc([N+](=O)[O-])cc1[N+](=O)[O-])C(=O)O)C(=O)O |  | 35 | 12.21 % ID/g |  | 59 |  |  | 92.46 % ID/g |  |  | 9.8 % ID/g |  |  | 7.89 %ID/g | 47.37 % ID/g | 66.46 % ID/g | 68.35 % ID/g | 0.36 % ID/g | 2.18 % ID/g
